How the values were obtained:
HepG2 cells = experiment: HepG2 cell viability assay; format: cell-based; settings: Homo sapiens, HepG2, 72 h, read-out: HepG2
[1] = system: intracellular Pf20S β5 with the β5^A49S mutation; experiment: Intraparasitic hybrid activation and proteasome inhibition assay; format: cell-based, Plasmodium falciparum; settings: ATZ4 700 nM, Dd2β5^A49S parasites, compared with WT
Summary of the method: (§1)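 Dd2 wild-type and mutant lines grown synchronized to 5–8% parasitemia. Early-trophozoite infected erythrocytes pulsed 6 h with test compound (700 or 800 nM) or DMSO, then washed four times in complete medium. Parasites released with saponin, washed in cold PBS and lysed in 20 mM Tris-HCl, 5 mM MgCl2, 1 mM DTT, pH 7.4. Equal lysate amounts labeled with 2 µM MV151 for 1 h at 37°C, separated by SDS-PAGE and scanned on the TAMRA channel.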

Pf Dd2^WT = experiment: Parasite growth inhibition assay, erythrocytic stage; format: cell-based, Plasmodium falciparum
[2] = system: P. berghei G2025^R551T (K13^R551T); experiment: Modified Peters' 4-day suppressive test for recrudescence, ART-resistant strain; format: in vivo, Swiss Webster mice; settings: ART 50 mg/kg, ATZ4 100 mg/kg i.p. day 0 to day 2
[3] = system: intracellular Pf20S β5 with the β6^A117D mutation; experiment: Intraparasitic hybrid activation and proteasome inhibition assay; format: cell-based, Plasmodium falciparum; settings: ATZ4 700 nM, Dd2β6^A117D parasites, compared with WT
Summary of the method: as §1

P. berghei ANKA lux = experiment: In vivo efficacy in mice infected with P. berghei ANKA lux; parameters: species or system Swiss Webster mice
Dd2β6^A117DK13^R539T = experiment: Parasite growth inhibition, dual resistant strain; format: cell-based, Plasmodium falciparum
Pf20Sβ5^A49S = experiment: Blocking of MV151 labeling in parasite lysate; format: binding, Plasmodium falciparum; settings: 1 h preincubation of Dd2β5^A49S lysate
Summary of the method: (§2)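 Dd2 wild-type or mutant parasite pellets lysed on ice for 1 h in 50 mM Tris-HCl, 5 mM MgCl2, 1 mM DTT, pH 7.4, then centrifuged; protein quantified by BCA. 5–10 µg of lysate protein preincubated with test compound for 1 h at 37°C. MV151 added at 2 µM final for a further 1 h at 37°C, protected from light. Run on 12% Bis-Tris SDS-PAGE and scanned at Cy3/TAMRA (λex 532, λem 560 nm).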

[4] = system: DHA-resistant clones DR1, DR2, DR4 derived from Dd2; experiment: Standard 72-h in vitro assay on DHA-resistant clones; format: cell-based, Plasmodium falciparum; settings: standard 72-h assay
Pf20S β5 = Pf20S β5 (Plasmodium falciparum, UniProt A0A5K1K7U1+Q8IJT1); experiment: biochemical; format: biochemical
Dd2β5^A49S = experiment: Parasite growth inhibition assay, erythrocytic stage; format: cell-based, Plasmodium falciparum
[5] = system: Pf20S β5 in lysate of Dd2^WT; experiment: Blocking of MV151 labeling in parasite lysate; format: binding, Plasmodium falciparum; settings: 1 h preincubation of Dd2^WT lysate
Summary of the method: as §2

Dd2β6^A117D = experiment: Parasite growth inhibition assay, erythrocytic stage; format: cell-based, Plasmodium falciparum
human i-20S β5i = human i-20S β5i (Homo sapiens, UniProt P20618+P28062); experiment: Proteasome IC50 determination, human i-20S β5i; format: biochemical
Summary of the method: (§3)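 Human i-20S (0.4 nM) assayed in 20 mM HEPES, 0.5 mM EDTA, 0.1 mg/mL BSA, pH 7.5, with 0.02% SDS and 15 µM Ac-ANW-AMC. Pf20S (1 nM) assayed in 50 mM Tris, 5 mM MgCl2, 1 mM DTT, pH 7.4, with 12 nM PA28α, 0.5 µM WLW-VS and 25 µM suc-LLVY-AMC. Test compound given as a 3-fold series, 100–0.0017 µM final. AMC read at 360/460 nm for 1–2 h; velocities fitted to a dose-response equation. Run in duplicate or triplicate.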

human c-20S β5c = human c-20S β5c (Homo sapiens, UniProt P20618+P28074); experiment: Proteasome IC50 determination, human c-20S β5c; format: biochemical
Summary of the method: as §3, with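 “c-20S (0.2” for “i-20S (0.4”, “25” for “15”, “suc-LLVY-AMC.” for “Ac-ANW-AMC.”, “h; linear” for “h;”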

Pf20Sβ6^A117D = experiment: Blocking of MV151 labeling in parasite lysate; format: binding, Plasmodium falciparum; settings: 1 h preincubation of Dd2β6^A117D lysate
Summary of the method: as §2

In the case of `C[C@H]1[C@@H](CC(=O)NCCCC(=O)N[C@@H](CC(=O)NC(C)(C)C)C(=O)NCCNC(=O)c2cc(-c3ccccc3F)ccc2F)O[C@@H]2O[C@@]3(C)CC[C@H]4[C@H](C)CC[C@@H]1[C@@]24OO3` [ATZ4, (S)-N4-(tert-butyl)-N1-(2-(2′,4-difluoro-[1,1′-biphenyl]-3-carboxamido)ethyl)-2-(4-(2-((3R,5aS,6R,8aS,9R,10R,12R,12aR)-3,6,9-trimethyldecahydro-12H-3,12-epoxy[1,2]dioxepino[4,3-i]isochromen-10-yl)acetamido)butanamido)succinamide], the EC50 (HepG2 cells) is reported as 9400 nM, the “inhibition of Pf20S β5 labeling by MV151 after 6 h pulse and washing” value [1] is reported as “similarly effective” and the “times more potent than ART1 against Dd2” value (Pf Dd2^WT; EC50 ratio) is reported as 10 times. For the same compound, the EC50 (Pf Dd2^WT; Plasmodium falciparum, DD2, Erythrocyte, 72 h, read-out: EC50 Pf Dd2^WT) was 4.3 ± 1.3 nM, the “mice with positive blood smear on day 6” value [2] was 0% and the “mice with positive blood smear on day 8” value [2] was 0%. For the same compound, the “mice with positive blood smear on day 10” value [2] was 60%, the “inhibition of Pf20S β5 labeling by MV151 after 6 h pulse and washing” value [3] was “similarly effective” and the “effect on parasite load” value (P. berghei ANKA lux; 10 mg/kg i.p. once daily day 3 to day 6, luminescence on day 7) was “no detectable effect”. For the same compound, the “decrease in parasite load” value (P. berghei ANKA lux; 25 mg/kg i.p. once daily day 3 to day 6, luminescence on day 7) was 1.2 log10, the “decrease in parasite load” value (P. berghei ANKA lux; 50 mg/kg i.p. once daily day 3 to day 6, luminescence on day 7, to below the limit of detection) was greater than 3 log10 and the “potency across Dd2, Dd2β6^A117D, Dd2K13^R539T and Dd2β6^A117DK13^R539T” value (Dd2β6^A117DK13^R539T) was “equipotent”. For the same compound, the “blocking of MV151 labeling of β5” value (Pf20Sβ5^A49S) was “prevented PI01 and ATZ4 from inhibiting”, the “susceptibility of DHA-resistant clones compared with WT Dd2” value [4] was “equally susceptible” and the IC50 (Pf20S β5) was 4.3 ± 0.9 nM. The “activity against Pf20S” value (Pf20S β5; Pf20S β5) was “potency comparable with that of PI01”, the “fold improvement over PI01 against Dd2β5^A49S” value (Dd2β5^A49S) was greater than 100 fold and the “fold more resistant / reduced potency, Dd2β5^A49S versus parental Dd2” value (Dd2β5^A49S; EC50 ratio) was no more than 3.6 fold. The EC50 (Dd2β5^A49S; Plasmodium falciparum, 72 h, read-out: EC50 Dd2β5^A49S) was 5.9 ± 1.9 nM, the “blocking of MV151 labeling of β5” value [5] was “dose dependently blocked labeling of β5” and the “fold improvement over PI01 against Dd2β6^A117D” value (Dd2β6^A117D) was no less than 5 fold. The “fold more resistant / reduced potency, Dd2β6^A117D versus parental Dd2” value (Dd2β6^A117D; EC50 ratio) was no more than 2.9 fold, the EC50 (Dd2β6^A117D; Plasmodium falciparum, 72 h, read-out: EC50 Dd2β6^A117D) was 6.7 ± 2.2 nM and the IC50 (human i-20S β5i) was 200 ± 57 nM. For the same compound, the IC50 (human c-20S β5c) was 890 ± 140 nM and the “blocking of MV151 labeling of β5” value (Pf20Sβ6^A117D) was “prevented PI01 and ATZ4 from inhibiting”.

— publication PMC10240386 (Cell chemical biology, 2023)
